Assay results published in paper PMC3186881 (Chemico-biological interactions, 2011).
Peptide text beside a SMILES is read from it. * marks the point of attachment. Cbz = O=C(OCc1ccccc1)*; CH2F = FC*

Columns and labels:
[1] = tested on: Jurkat cells; test: DNA fragmentation; format: cell-based; conditions: 24 h
[2] = tested on: Jurkat cells; test: Cell viability by trypan blue exclusion; format: cell-based; conditions: for cell viability (trypan blue exclusion): 100 nM
[3] = tested on: Jurkat cells; test: Intracellular hydrogen peroxide levels; format: cell-based; conditions: 100 nM, time course
Method in brief: (§1)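 Jurkat cells treated at 100 nM over a time course up to 16 h. Stained 30 min in the dark with dihydroethidine (superoxide, FL-3) or CM-H2DCF-DA (hydrogen peroxide, FL-1); flow cytometry, mean fluorescence reported. Compared with DMSO-treated cells by ANOVA and Bonferroni post-test.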

[4] = tested on: Jurkat cells; test: Intracellular superoxide levels; format: cell-based; conditions: 100 nM; for increase of intracellular superoxide compared to diluent: 16 h; for ROS levels (superoxide and hydrogen peroxide): time course
Method in brief: as §1

[5] = molecular target: chymotrypsin-like (CT-L) activity of the proteasome (Homo sapiens, UniProt P28074); test: Chymotrypsin-like proteasome activity in treated Jurkat cells; format: cell-based; conditions: for CT-L activity over time (recovery or sustained inhibition): 1 h to 16 h
[6] = tested on: Jurkat cells; test: Cell size by forward scatter versus side scatter; format: cell-based; conditions: 100 nM, 24 h
Method in brief: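 Jurkat cells treated 24 h, then analysed by flow cytometry. Cell size judged on forward- versus side-scatter plots, with a gate set on the DMSO control population to detect size shifts after treatment.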

[7] = tested on: β5 protein (chymotryptic-like subunit of the proteasome); test: β5 subunit protein level by western blot; format: cell-based; conditions: Jurkat cells, 100 nM, 1, 6 and 12 h
[8] = tested on: caspase-8; test: Caspase-8 activation by western blot; format: cell-based; conditions: Jurkat cells, 6 h
Method in brief: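 Jurkat cells treated 6 h at 100 nM. Lysates from 5x10^6 cells; 50 μg protein run on SDS-PAGE, transferred to nitrocellulose, probed with caspase-8 antibody (1:500) detecting pro- and cleaved forms, then secondary (1:5000). Antibodies in 5% milk/TBS, 0.005% Tween; ECL detection. Densitometry given as cleaved:pro-caspase-8 ratio.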

[9] = molecular target: trypsin-like (T-L) activity of the proteasome (Homo sapiens, UniProt Q99436); test: Trypsin-like proteasome activity in treated Jurkat cells; format: cell-based
Method in brief: (§2)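 Jurkat cells dosed 1 h or 12 h at equipotent concentrations chosen from 24 h DNA-fragmentation dose-response. Caspase-like activity read as z-LLE-amc hydrolysis; trypsin-like as […] hydrolysis. Fluorescence at ex 380/em 460 nm (RFU), normalized to DMSO-treated cells as 100%. Mean ± SD of three independent experiments; two-way ANOVA with Bonferroni post-test.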

[10] = molecular target: caspase-like (C-L) activity of the proteasome (Homo sapiens, UniProt P28072); test: Caspase-like proteasome activity in treated Jurkat cells; format: cell-based; conditions: for inhibition of C-L activity: Jurkat cells, equipotent concentrations (4.5 μM NPI-2078, 1 μM NPI-2104, 25 nM marizomib)
Method in brief: as §2

[11] = tested on: PARP; test: PARP cleavage by western blot; format: cell-based; conditions: Jurkat cells, 100 nM, 16 h
Method in brief: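 Jurkat cells exposed to 100 nM for 16 h. Lysates from 5x10^6 cells; 50 μg protein by SDS-PAGE, nitrocellulose transfer, PARP antibody 1:2000, secondary 1:5000, diluted in 5% milk/TBS with 0.005% Tween; ECL detection. Cleaved PARP band quantified by densitometry, normalized to actin.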

[12] = tested on: proteasomal activities; conditions: leukemia cells; cited from earlier work
[13] = tested on: Jurkat cells; test: Nuclear morphology by Hoechst staining; format: cell-based; conditions: 100 nM, 24 h
Method in brief: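 Jurkat cells exposed 24 h at 100 nM; 10,000 cells stained with 5 μM Hoechst 33342 for 20 min, cytocentrifuged onto slides and examined by fluorescence microscopy for nuclear shrinkage and fragmentation.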

[14] = equipotent concentrations (4.5 μM NPI-2078, 1 μM NPI-2104, 25 nM marizomib)
[15] = equipotent concentrations (4.5 μM NPI-2078, 1 μM NPI-2104, 25 nM marizomib), 12 h
[16] = equipotent concentrations (4.5 μM NPI-2078, 1 μM NPI-2104, 25 nM marizomib), 1 h

CC(=O)N[C@@H](CS)C(=O)O [NAC, N-acetyl cysteine, reference compound]
effect of antioxidant pretreatment on DNA fragmentation induced by LG analogs ([1]; 24 mM NAC before 100 nM analogs): attenuated | toxicity as single agent ([2]; 24 mM): did not have toxic effects | effect of antioxidant pretreatment on viability loss by LG analogs ([2]; 24 mM NAC before 100 nM analogs, 24 h): offered protection

CC12OC(=O)C1(C(O)C1C=CCCC1)NC(=O)C2CCBr (stereo not drawn) [NPI-2053]
hydrogen peroxide levels compared to diluent [3]: steadily increased | increase of intracellular superoxide compared to diluent [4]: over 7 fold

CC12OC(=O)C1(C(O)C1CCCCC1)NC(=O)C2CCCl (stereo not drawn) [NPI-2056]
hydrogen peroxide levels compared to diluent [3]: steadily increased | DNA fragmentation ([1]; 100 nM): less DNA fragmentation | increase of intracellular superoxide compared to diluent [4]: over 7 fold | cell viability (trypan blue exclusion) ([2]; 24 h): more viable cells | CT-L activity over time (recovery or sustained inhibition) ([5]; 100 nM): partial recovery

CC12OC(=O)C1(C(O)C1C=CCCC1)NC(=O)C2CCI (stereo not drawn) [NPI-2070]
hydrogen peroxide levels compared to diluent [3]: steadily increased | increase of intracellular superoxide compared to diluent [4]: over 7 fold

CC12OC(=O)C1(C(O)C1C=CCCC1)NC(=O)C2CCN=[N+]=[N-] (stereo not drawn) [NPI-2078]
change in cell size compared to control population [6]: did not show a large change in cell size | level of β5 protein [7]: Neither inhibitor decreased levels of β5 protein | caspase-8 activation (cleavage of pro-caspase-8) [8, 14]: caspase-8 activation occurred | ROS levels (superoxide and hydrogen peroxide) [4]: weak | cell viability (trypan blue exclusion) ([2]; 24 h): did not affect viability | inhibition of T-L activity [9, 15]: ~5% | CT-L activity, % of control [5, 16]: 10% | inhibition of CT-L activity [5, 15]: 70% | inhibition of C-L activity ([10]; 1 h): ≥ 95% | inhibition of C-L activity ([10]; 12 h): > 65%

CC12OC(=O)C1(C(O)C1C=CCCC1)NC(=O)C2CCSC#N (stereo not drawn) [NPI-2104]
caspase-8 activation (cleavage of pro-caspase-8) ([8]; 100 nM): weakly activated | caspase-8 activation (cleavage of pro-caspase-8) [8, 14]: caspase-8 activation occurred | ROS levels (superoxide and hydrogen peroxide) [4]: weak | cell viability (trypan blue exclusion) ([2]; 24 h): did not affect viability | inhibition of T-L activity ([9]; equipotent concentrations (1 μM NPI-2104, 25 nM marizomib), 1 h): 11% | inhibition of T-L activity [9, 15]: > 30% | inhibition of CT-L activity ([5]; 100 nM, 1 h): about 90% | CT-L activity over time (recovery or sustained inhibition) ([5]; 100 nM): recovered | CT-L activity, % of control ([5]; 100 nM, 12 h): 64.5% | CT-L activity, % of control ([5]; equipotent concentration (1 μM NPI-2104), 12 h): 28.6% | CT-L activity, % of control [5, 16]: 10% | inhibition of CT-L activity [5, 15]: 70% | inhibition of C-L activity ([10]; 1 h): ≥ 95% | inhibition of C-L activity ([10]; 12 h): > 65%

Cc1ccc(S(=O)(=O)OCCC2C(=O)NC3(C(O)C4C=CCCC4)C(=O)OC23C)cc1 (stereo not drawn) [NPI-2151]
hydrogen peroxide levels compared to diluent [3]: steadily increased | increase of intracellular superoxide compared to diluent [4]: over 7 fold

C[C@@]12OC(=O)[C@]1([C@@H](O)[C@@H]1C=CCCC1)NC(=O)[C@@H]2CCCl [marizomib, Marizomib, reference compound]
change in cell size compared to control population [6]: altered cell size | level of β5 protein [7]: Neither inhibitor decreased levels of β5 protein | caspase-8 activation (cleavage of pro-caspase-8) [8, 14]: caspase-8 activation occurred | PARP cleavage [11]: PARP cleavage occurred | inhibition of CT-L activity [5, 15]: sustained | inhibition of C-L activity ([10]; 12 h): sustained | inhibition at 0.025 µM ([10]; Jurkat, read-out: inhibition of C-L activity): 88% | profile of inhibition of proteasome activities [12]: blocking the CT-L and C-L activities potently, while T-L activity is inhibited to a lesser extent | nuclear morphology (Hoechst staining) [13]: shrinkage and fragmentation of the DNA

CC[C@H](C)[C@H](NC(=O)OCc1ccccc1)C(=O)N[C@@H](CCC(=O)OC)C(=O)N[C@H](C(=O)N[C@@H](CC(=O)OC)C(=O)CF)[C@@H](C)O [z-IETD-fmk] (Cbz-IE(OMe)TD(OMe)-CH2F)
effect of caspase-8 inhibitor pretreatment on analog-induced DNA fragmentation ([1]; 25 μM z-IETD-fmk 30 min before 100 nM analogs): prevented
